From PubChem
STAT1 blocker – inhibitors of IFN-gamma induced STAT1 signaling. NIH 3T3 STAT1-luciferase reporter, luminescence. inhibition, % at 5.5 µM. 200,000 compounds, 0.35% hits. AID 920;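 active means inhibition above a set limit, the mean inhibition across all tested compounds plus 3 SD, cut at about 34% in these data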
APP 5'UTR act – APP 5'UTR luciferase reporter activation; 190,000 compounds, 1% hits; activation, % at 2 µM; SH-SY5Y APP 5'UTR luciferase reporter, luminescence; zero percent = DMSO vehicle wells;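 active means activation above a set limit, based on mean plus 3 SD of controls, cut at about 140% in these data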
STAT3 blocker – inhibitors of IL-6 induced STAT3 signaling; U3A cells, IL-6 STAT3-luciferase reporter, luminescence; host cell line lacks STAT1; inhibition, % at 5.5 µM; 190,000 compounds, 0.89% hits;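 active means inhibition above the mean inhibition across all screened compounds plus 3 SD, cut at about 44% in these data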
NF-kB neuron act – raises NF-kB expression in human neuronal cells; fold change at 12.5 µM; 190,000 compounds, 1.6% hits; NF-kB reporter expression; hits give high values; in the data active means fold change above about 3.3
STAT1 act-1 – activators of IFN-gamma induced STAT1 signaling; NIH 3T3 STAT1-luciferase reporter, luminescence; 100% = IFN-gamma alone, no compound; activation (% of control), % at 5.5 µM; 200,000 compounds, 2.6% hits;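 active means activation above the screen-wide mean activation plus 3 SD, cut at about 130% in these data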
STAT3 act-1 – increases IL-6 driven STAT3 reporter signal; U3A cells, IL-6 STAT3-luciferase reporter, luminescence; 100% = signal with IL-6 EC80 alone; activation (% of control), % at 5.6 µM; 190,000 compounds, 0.91% hits; AID 871;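 active means activation above the screen-wide mean of compound activation plus 3 SD, cut at about 130% in these data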
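Material: STAT3-luciferase reporter U3A cells; Probe or stimulus: IL-6 (33 ng/mL); Incubation: compound pre-incubation 1 h before IL-6, then 6 h stimulation at 37 °C; Technique: luminescence from STAT3-driven luciferase reporter; Evaluation: % activation versus median of IL-6-stimulated wells; Controls: IL-6-only high control.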
STAT3 act-2 – confirmation of STAT3 signaling activators. shares compounds with STAT3 act-1. AID 1267. potentiation (% of control), % at 5.7 µM. U3A STAT3-luciferase reporter, IL-6 potentiation, luminescence; U3A cells lack STAT1; 100 means same as IL-6 alone. 1,200 compounds, 64% hits;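 active means percent activation of the STAT3 luciferase reporter above a set limit taken from the earlier primary screen, cut at about 130% in these data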
NFkB act STAT3ct – counter-screen for STAT3 activators: NF-kappaB activation; shares compounds with STAT3 act-1; human cells, NF-kappaB reporter activation; activation (% of control), % at 5.7 µM; 1,200 compounds, 11% hits; AID 1309; in the data active means activation above about 120%;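 further: reporter induced by TNF-alpha stimulation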
STAT1 act-2 – STAT1 activation in STAT3 activator counter-screen; shares compounds with STAT3 act-1; NIH 3T3 STAT1-luciferase reporter, IFN-gamma, luminescence; activation (% of control), % at 5.7 µM; 1,200 compounds, 13% hits; AID 1318;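 active means activation above the solvent-only control well mean plus 3 SD, set per screening run, cut at about 120% in these data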
Of the large screens only hits and unclear results are named; the others gave an inactive call (follow-up assays come after a bar, where shown). This is a sample that favours compounds with a hit; in the whole collection about 4.9% have one here.

COc1ccc(S(=O)(=O)NCc2ccco2)cc1N(C)S(=O)(=O)c1ccccc1	none (no result: NF-kB neuron act)
Cc1ccc(-n2ncc3c(NNC(=O)Cc4ccccc4)ncnc32)cc1	none
COc1ccc(-c2[nH]ncc2CNCC(C)(C)N2CCOCC2)cc1F	none
O=C(Nc1ccccc1)N1CCn2c1nc1ccccc12	STAT3 act-1 161 | STAT3 act-2 139 | NFkB act STAT3ct inactive | STAT1 act-2 inactive
CCCn1c(=O)c(C(=O)NCc2ccco2)c(O)c2ccccc21	none
COc1cccc(-n2c(SCC(=O)Nc3cc(C)on3)nc3c([nH]c4ccccc43)c2=O)c1	STAT3 act-1 144.4 | STAT3 act-2 135.3 | NFkB act STAT3ct inactive | STAT1 act-2 inactive
COc1ccccc1S(=O)(=O)Nc1ccc2cn[nH]c2c1	none
Cc1ccccc1-c1cc(-c2ccccc2O)on1	APP 5'UTR act 197.3, NF-kB neuron act 9.67, STAT3 act-1 167.7 | STAT3 act-2 184.0 | NFkB act STAT3ct inactive | STAT1 act-2 inactive
CCOC(=O)CC(C#N)c1cn(C)c2ccccc12 (configuration not stated)	STAT3 act-1 145 | STAT3 act-2 inactive | NFkB act STAT3ct inactive | STAT1 act-2 inactive
Cn1c(O)c(N=Nc2ccc(F)cc2)c2ccccc21	STAT3 act-1 152 | STAT3 act-2 165 | NFkB act STAT3ct inactive | STAT1 act-2 inactive
CCOC(=O)c1sc(NCc2ccco2)c(-c2nc3ccccc3s2)c1N	STAT3 act-1 158 | STAT3 act-2 136 | NFkB act STAT3ct inactive | STAT1 act-2 inactive
CCOC(=O)c1c2n(c3ccc(O)cc13)CCC2	STAT3 act-1 163 | STAT3 act-2 inactive | NFkB act STAT3ct inactive | STAT1 act-2 inactive
CCOC(=O)Cc1nnc(NC(=O)C(CC)Sc2nnc3c4ccccc4n(C)c3n2)s1 (configuration not stated)	STAT3 act-1 137 | STAT3 act-2 158 | NFkB act STAT3ct inactive | STAT1 act-2 inactive
Cc1ccc(C(=O)O)cc1NC(=S)NC(=O)c1ccc([N+](=O)[O-])c(C)c1	none
N#Cc1c(C(F)(F)F)cc(-c2ccccc2)nc1SCCN1CCOCC1	STAT3 act-1 152 | STAT3 act-2 146 | NFkB act STAT3ct inactive | STAT1 act-2 inactive
CCCCNC(=O)COC(=O)c1ccc(N(C)C)cc1	none
CCCCOc1ccc(C(=O)NC)cc1	none (no result: APP 5'UTR act)
CCn1ncc(CN2CCN(Cc3cccc(OC)c3)C(CCO)C2)c1C (configuration not stated)	none
O=C(CSc1ncc(-c2ccccc2)n1C1CCCC1)N1CCc2ccccc21	STAT3 act-1 141 | STAT3 act-2 inactive | NFkB act STAT3ct inactive | STAT1 act-2 inactive
OC1(c2ccccc2)c2ccccc2-c2ncccc21 (configuration not stated)	STAT3 act-1 137 | STAT3 act-2 134 | NFkB act STAT3ct inactive | STAT1 act-2 inactive
COc1ccccc1C(=O)COC(=O)c1ccccc1O	STAT3 act-1 151.2 | STAT3 act-2 150.1 | NFkB act STAT3ct inactive | STAT1 act-2 inactive
COC(=O)c1sccc1NC(=O)Nc1cccc(F)c1	STAT3 act-1 150 | STAT3 act-2 inactive | NFkB act STAT3ct 121 | STAT1 act-2 135
O=C(Nc1ccccc1N1CCCC1)c1cc2ccccc2o1	STAT3 act-1 152 | STAT3 act-2 140 | NFkB act STAT3ct 124 | STAT1 act-2 134
CC(Oc1ccc(F)cc1)C(=O)Nc1ccc2ccccc2c1 (configuration not stated)	STAT3 act-1 139 (no result: APP 5'UTR act) | STAT3 act-2 136 | NFkB act STAT3ct inactive | STAT1 act-2 inactive
COc1ccc(OC)c(CCNC(=O)CSc2ccsc2[N+](=O)[O-])c1	none
COc1cc(S(=O)(=O)N2CCN(C(=O)c3ccccc3)CC2)c(OC)cc1Br	none
Cc1[nH]n(-c2ccccc2)c(=O)c1N=Nc1ccccc1	NF-kB neuron act 4, STAT3 act-1 148 | STAT3 act-2 176 | NFkB act STAT3ct 130 | STAT1 act-2 174
CCn1c(C)nc2cc(C(=O)NNC(=S)NC(=O)c3ccccc3)ccc21	none
Cc1c(CN(C)C)c2c(n1Cc1ccccc1)C(=O)c1ccc(Br)cc1-2	none
COc1cc2c(cc1NC(=O)C(C)OC(=O)C1CC(=O)N(Cc3ccco3)C1)oc1ccccc12 (configuration not stated)	STAT3 act-1 154.4 | STAT3 act-2 146.6 | NFkB act STAT3ct inactive | STAT1 act-2 122.3
CC1CC(=O)C2=C(C1)Nc1ccccc1N=C2 (configuration not stated)	none
CN1CCc2c(sc3c2C(=O)NC(c2ccco2)N3)C1 (configuration not stated)	none
CC(=O)Nc1ccc(-c2ccnc(-c3ccc(NC(C)=O)cc3)n2)cc1	none
Cc1nn2c(-c3ccccc3)nnc2c2ccccc12	STAT3 act-1 170.1 | STAT3 act-2 142.6 | NFkB act STAT3ct inactive | STAT1 act-2 inactive
CCn1c(=O)c(C(=O)Nc2ccccc2C)c(O)c2ccccc21	STAT3 act-1 140 | STAT3 act-2 141 | NFkB act STAT3ct inactive | STAT1 act-2 inactive
O=C(C(Sc1ccccc1)c1ccccc1)N1CCOCC1 (configuration not stated)	none
CCC(=O)NCCSc1c[nH]c2ccccc12	STAT3 act-1 144.9 | STAT3 act-2 141.0 | NFkB act STAT3ct inactive | STAT1 act-2 inactive
CSc1nc2ccc(NC(=O)C3=NN(c4ccccc4)C(=O)CC3)cc2s1	STAT3 act-1 138 | STAT3 act-2 161 | NFkB act STAT3ct inactive | STAT1 act-2 inactive
O=C(Nc1nc2ccccc2s1)c1ccc2c(c1)S(=O)(=O)c1ccccc1C2=O	STAT3 act-1 140 | STAT3 act-2 inactive | NFkB act STAT3ct inactive | STAT1 act-2 inactive
Cn1cc(/C=N/NC(=O)c2ccc(C#N)cc2F)c2ccccc21	none
O=S(=O)(Nc1nc2ccccc2nc1Nc1ccc2c(c1)OCO2)c1ccc(F)cc1	none
CSc1nsc(/C=C/Nc2ccc(C)c(C)c2)c1C#N	none
O=C(O)CSc1c[nH]c2ccccc12	STAT3 act-1 150.6 | STAT3 act-2 inactive | NFkB act STAT3ct inactive | STAT1 act-2 inactive
CCNC(=S)NNC(=O)CCn1cc(C)cn1	none
O=C1C2CC=C(Cl)CC2C(=O)N1CCc1c[nH]c2ccccc12 (configuration not stated)	STAT3 act-1 141 | STAT3 act-2 149 | NFkB act STAT3ct inactive | STAT1 act-2 inactive
Cc1c(NC(=O)CCc2ccccc2)cccc1[N+](=O)[O-]	none
CCN(CC)CCCC(C)NC(=O)c1cccc(S(=O)(=O)N2CCc3ccccc32)c1 (configuration not stated)	STAT3 act-1 139.7 | STAT3 act-2 147.6 | NFkB act STAT3ct inactive | STAT1 act-2 inactive
CC(C)(CO)N=Cc1c(O)[nH]c2ccccc12	STAT3 act-1 142 | STAT3 act-2 137 | NFkB act STAT3ct inactive | STAT1 act-2 inactive
